The source of these data is ChEMBL document CHEMBL4004805, “Tacrine-resveratrol fused hybrids as multi-target-directed ligands against Alzheimer's disease” (Eur J Med Chem, 2017).

SMILES strings stand for the structures. Activity calls are given as the source filed them. The calls are words filed in the database; no cut-off is given here.

The nature of series [1]: Antioxidant activity of the compound assessed as DPPH radical scavenging activity after 30 mins. It is filed as functional. The procedure, abridged: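 DPPH (0.2 mM solution) was mixed 1:1 in methanol with compound (10-3–10-6 M). After 30 min at laboratory temperature, absorbance was read at 517 nm. Triplicates per concentration; EC50 is the concentration giving a 50% decrease in DPPH activity.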
In general terms: The DPPH test is a chemical assay of radical scavenging.

Series [2] deals with T1, Acetylcholinesterase (Homo sapiens, UniProt P22303). The series is described as follows: Inhibition of acetylcholinesterase isolated from human red blood cells at 10 uM using acetylthiocholine as substrate preincubated for 5 mins followed by substrate addition measured every 2 mins by Ellman's method. The procedure, abridged: (§1)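 Buffer was 0.1 M potassium phosphate, pH 7.4, with DTNB and enzyme (10 µL of 2.0 units/mL stock) in a 100 µL mix. Substrate was iodide salt (20 µL of 0.01 M). Inhibitor range 10-3–10-9 M. Absorbance rise read at 412 nm, 37 °C. Each concentration run in triplicate. IC50 is the concentration giving 50% loss of activity. Screening done at 10 µM before IC50 work.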
T1 sequence (P22303 whole entry): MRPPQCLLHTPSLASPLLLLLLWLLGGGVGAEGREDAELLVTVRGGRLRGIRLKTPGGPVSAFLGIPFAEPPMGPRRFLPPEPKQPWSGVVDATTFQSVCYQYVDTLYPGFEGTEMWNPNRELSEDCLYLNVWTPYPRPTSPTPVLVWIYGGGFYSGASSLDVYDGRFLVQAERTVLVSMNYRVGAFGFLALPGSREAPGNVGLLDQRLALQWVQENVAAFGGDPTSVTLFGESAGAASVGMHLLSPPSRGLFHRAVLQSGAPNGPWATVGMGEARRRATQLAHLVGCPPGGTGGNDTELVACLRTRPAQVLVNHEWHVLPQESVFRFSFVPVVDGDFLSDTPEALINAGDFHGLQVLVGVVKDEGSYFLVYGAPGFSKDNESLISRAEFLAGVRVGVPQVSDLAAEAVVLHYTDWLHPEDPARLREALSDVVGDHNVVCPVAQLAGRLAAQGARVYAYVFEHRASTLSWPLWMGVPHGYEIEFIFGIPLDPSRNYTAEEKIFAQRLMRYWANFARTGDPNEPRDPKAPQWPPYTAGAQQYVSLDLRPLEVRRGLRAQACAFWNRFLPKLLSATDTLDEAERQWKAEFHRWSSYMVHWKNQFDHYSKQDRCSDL

For series [3], the target named is Cholinesterase (Homo sapiens) (UniProt P06276). Kind of series: Inhibition of butyrylcholinesterase isolated from human plasma at 10 uM using butyrylthiocholine as substrate preincubated for 5 mins followed by substrate addition measured every 2 mins by Ellman's method. In short, it runs like this:
as §1

Series [4] can be described thus: Neurotoxicity against Wistar rat primary cerebellar granule neurons assessed as decrease in cell survival at 5 uM after 24 hrs by MTT assay. It is filed as toxicity, cell-based. As to conditions: primary cerebellar granule neuron. In short, it runs like this:
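Cerebellar granule neurons came from 7-day-old Wistar rat pups, plated on poly-L-lysine in BME with 10% FBS and 25 mM KCl. Cytosine arabinoside (10 µmol/L) was added at 16 h. At 7 DIV, cells were moved to serum-free medium and exposed to 0–50 µM compound for 24 h. Survival was read by MTT at 570 nm as % of control; mean ± SE, four experiments at least in quadruplicate.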
(In general: Tetrazolium dyes change colour on reduction, which living cells bring about.)

Another series deals with HepG2. The series is described as follows: Hepatotoxicity against human HepG2 cells assessed as decrease in cell viability at 5 to 50 uM after 24 hrs by MTT assay. Particulars: hepg2, 24 h. It is filed as toxicity, cell-based. In short, it runs like this: (§2)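 HepG2 cells in high-glucose DMEM with 10% FBS were seeded at 8 x 10^3 cells/well, then exposed to 0–50 µM compound for 24 h in serum-free medium. MTT (0.1 mg/mL) was added for 20 min at 37 °C in the dark, formazan dissolved in Tris-HCl/5% Triton X-100, absorbance read at 570 nm. Viability as % of control; mean ± SE, four experiments at least in quadruplicate.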

The target in series [5] is T1, Acetylcholinesterase. Kind of series: Inhibition of acetylcholinesterase isolated from human red blood cells using acetylthiocholine as substrate preincubated for 5 mins followed by substrate addition measured every 2 mins by Ellman's method. The procedure, abridged: as §1
For series [6], the target named is Acetylcholinesterase (Electrophorus electricus, UniProt O42275). The series is described as follows: Displacement of propidium iodide from electric eel AChE by spectrofluorometric method. In short, it runs like this: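 Back-titration of a preformed EeAChE (2 µM)–propidium iodide (8 µM) complex in 1.0 mM Tris-HCl pH 8.0, with inhibitor added stepwise (final 8–56 µM; methanol stock). Fluorescence read at 635 nm, excitation 535 nm. Blanks were run for propidium alone, inhibitor plus propidium, and enzyme alone. KD derived by the Taylor–Lappi treatment, taking propidium KD = 0.7 µM.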
Acetylcholinesterase (Electrophorus electricus, UniProt O42275), sequence (O42275 whole entry): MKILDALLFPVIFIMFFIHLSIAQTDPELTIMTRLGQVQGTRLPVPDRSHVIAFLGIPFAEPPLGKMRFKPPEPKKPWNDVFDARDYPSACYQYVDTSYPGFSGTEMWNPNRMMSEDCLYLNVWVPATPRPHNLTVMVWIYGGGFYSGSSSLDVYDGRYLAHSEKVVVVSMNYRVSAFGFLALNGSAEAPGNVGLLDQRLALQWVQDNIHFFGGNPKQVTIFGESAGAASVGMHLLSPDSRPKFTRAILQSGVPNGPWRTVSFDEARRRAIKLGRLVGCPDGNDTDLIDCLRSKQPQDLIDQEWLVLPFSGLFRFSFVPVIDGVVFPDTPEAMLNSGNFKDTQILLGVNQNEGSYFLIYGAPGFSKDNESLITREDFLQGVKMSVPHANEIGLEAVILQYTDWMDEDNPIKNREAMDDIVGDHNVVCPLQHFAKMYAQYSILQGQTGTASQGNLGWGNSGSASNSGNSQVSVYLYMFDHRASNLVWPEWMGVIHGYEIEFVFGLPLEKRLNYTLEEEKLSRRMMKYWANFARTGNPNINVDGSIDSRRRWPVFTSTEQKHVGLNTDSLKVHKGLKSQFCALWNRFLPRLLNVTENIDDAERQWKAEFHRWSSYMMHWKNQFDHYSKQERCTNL

Series [7] addresses Amyloid-beta precursor protein (Homo sapiens) (UniProt P05067). Kind of series: Inhibition of amyloid beta 42 (unknown origin) self aggregation at 50 uM by ThT-based fluorometric method relative to control. The procedure, abridged:
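Pretreated Aβ42 (50 µM final) was incubated at 30 °C in 10 mM phosphate buffer pH 8.0 with 10 mM NaCl, with or without inhibitor (50 µM). Samples were then diluted in 50 mM glycine-NaOH pH 8.5 containing 1.5 µM ThT. Fluorescence (ex 446/em 490 nm) was scanned for 300 s, plateau values averaged minus ThT background, giving % inhibition.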

The nature of series [8]: Hepatotoxicity against human HepG2 cells assessed as cell viability at 5 to 50 uM after 24 hrs by MTT assay relative to control. It is filed as toxicity, cell-based. As to conditions: read-out: Activity. The procedure, abridged: as §2
Series [9] in a line: Neurotoxicity against Wistar rat primary cerebellar granule neurons assessed as decrease in cell survival at 5 to 50 uM after 24 hrs by MTT assay. It is filed as toxicity, cell-based. Particulars: primary cerebellar granule neuron.
The subject of series [10] is Astrocyte. The series is described as follows: Antineuroinflammatory activity against LPS-induced Wistar rat primary astrocytes assessed as decrease in nitrite production after 24 hrs by Griess method. It is filed as functional, cell-based. The procedure, abridged: (§3)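 Microglia (shaken off) and astrocytes (trypsinized remainder) came from newborn Wistar rat cortical mixed glia grown 10–13 days. Cells were co-treated 24 h with LPS and compound (10–50 µM). Nitrite in the medium was measured by Griess reaction (sulfanilamide 5 mM, NEDA 40 mM) against a NaNO2 standard curve. Mean ± SE of 3 experiments, each at least in quadruplicate.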
(Griess reagent forms a coloured azo dye with nitrite.)

Series [11] concerns Microglia. Kind of series: Antineuroinflammatory activity against LPS-induced Wistar rat primary microglia cells assessed as decrease in nitrite production after 24 hrs by Griess method. It is filed as functional, cell-based. The procedure, abridged: as §3
The test system of series [12] is Astrocyte. Kind of series: Immunomodulatory activity in LPS-induced Wistar rat primary astrocytes assessed as decrease in iNOS expression at 10 to 50 uM after 24 hrs by Western blot method. It is filed as functional, cell-based. In short, it runs like this: (§4)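 Rat primary microglia or astrocytes were exposed 24 h to LPS with compound (0–50 µM), then lysed; protein was measured by Lowry. Immunoblots used anti-iNOS, anti-TREM2 or anti-MRC1 with GAPDH as loading control, read by ECL and densitometry. Values are % of LPS alone; mean ± SE of 3 experiments.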

For series [13], the system named is Microglia. Kind of series: Immunomodulatory activity in LPS-induced Wistar rat primary microglia cells assessed as decrease in iNOS expression at 10 to 50 uM after 24 hrs by Western blot method. It is filed as functional, cell-based. In short, it runs like this: as §4
The subject of series [14] is Primary glial cell. The series is described as follows: Immunomodulatory activity in LPS-induced Wistar rat primary glial cells assessed as decrease in MRC1 expression at 10 to 50 uM after 24 hrs by Western blot method. It is filed as functional, cell-based. The procedure, abridged:
as §4

Series [15] has as its system Primary glial cell. Kind of series: Immunomodulatory activity in LPS-induced Wistar rat primary glial cells assessed as decrease in TREME2 expression after 24 hrs by Western blot method. It is filed as functional, cell-based. In short, it runs like this: as §4
For series [16], the system named is Primary glial cell. The series is described as follows: Immunomodulatory activity in LPS-induced Wistar rat primary glial cells assessed as decrease in TREME2 mRNA expression after 24 hrs. It is filed as functional, cell-based.
The subject of series [17] is Primary glial cell. Kind of series: Immunomodulatory activity in LPS-induced Wistar rat primary glial cells assessed as decrease in iNOS mRNA expression after 24 hrs. It is filed as functional, cell-based.
Series [18] is described as follows: Neurotoxicity against Wistar rat primary cerebellar granule neurons assessed as decrease in cell survival at 25 to 50 uM after 24 hrs by MTT assay. It is filed as toxicity, cell-based. As to conditions: primary cerebellar granule neuron.
Series [19] addresses Cholinesterase (Homo sapiens) (UniProt P06276). Kind of series: Inhibition of butyrylcholinesterase isolated from human plasma up to 100 uM using butyrylthiocholine as substrate preincubated for 5 mins followed by substrate addition measured every 2 mins by Ellman's method. In short, it runs like this:
as §1

Amyloid-beta precursor protein (Homo sapiens), sequence (P05067 whole entry): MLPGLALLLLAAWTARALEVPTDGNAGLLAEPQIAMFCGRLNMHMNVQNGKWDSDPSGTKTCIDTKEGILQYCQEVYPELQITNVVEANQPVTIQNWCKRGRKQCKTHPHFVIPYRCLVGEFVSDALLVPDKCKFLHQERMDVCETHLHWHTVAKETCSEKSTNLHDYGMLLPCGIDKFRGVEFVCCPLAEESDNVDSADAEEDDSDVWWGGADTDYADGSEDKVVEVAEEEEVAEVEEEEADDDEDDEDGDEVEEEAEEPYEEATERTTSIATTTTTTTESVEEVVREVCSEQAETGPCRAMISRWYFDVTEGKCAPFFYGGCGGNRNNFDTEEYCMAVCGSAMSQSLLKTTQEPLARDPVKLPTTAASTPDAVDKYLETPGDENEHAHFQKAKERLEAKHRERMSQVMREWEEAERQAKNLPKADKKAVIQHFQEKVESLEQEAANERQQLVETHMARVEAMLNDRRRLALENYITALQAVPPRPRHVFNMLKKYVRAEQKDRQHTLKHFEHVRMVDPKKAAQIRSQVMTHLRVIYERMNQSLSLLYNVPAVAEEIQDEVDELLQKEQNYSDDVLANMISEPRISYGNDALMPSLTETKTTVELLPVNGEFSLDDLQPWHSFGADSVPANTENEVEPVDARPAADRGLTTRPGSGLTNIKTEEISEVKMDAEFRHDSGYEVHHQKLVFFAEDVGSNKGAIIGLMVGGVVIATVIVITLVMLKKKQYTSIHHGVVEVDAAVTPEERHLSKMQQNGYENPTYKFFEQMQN
Cholinesterase (Homo sapiens), sequence (P06276 whole entry): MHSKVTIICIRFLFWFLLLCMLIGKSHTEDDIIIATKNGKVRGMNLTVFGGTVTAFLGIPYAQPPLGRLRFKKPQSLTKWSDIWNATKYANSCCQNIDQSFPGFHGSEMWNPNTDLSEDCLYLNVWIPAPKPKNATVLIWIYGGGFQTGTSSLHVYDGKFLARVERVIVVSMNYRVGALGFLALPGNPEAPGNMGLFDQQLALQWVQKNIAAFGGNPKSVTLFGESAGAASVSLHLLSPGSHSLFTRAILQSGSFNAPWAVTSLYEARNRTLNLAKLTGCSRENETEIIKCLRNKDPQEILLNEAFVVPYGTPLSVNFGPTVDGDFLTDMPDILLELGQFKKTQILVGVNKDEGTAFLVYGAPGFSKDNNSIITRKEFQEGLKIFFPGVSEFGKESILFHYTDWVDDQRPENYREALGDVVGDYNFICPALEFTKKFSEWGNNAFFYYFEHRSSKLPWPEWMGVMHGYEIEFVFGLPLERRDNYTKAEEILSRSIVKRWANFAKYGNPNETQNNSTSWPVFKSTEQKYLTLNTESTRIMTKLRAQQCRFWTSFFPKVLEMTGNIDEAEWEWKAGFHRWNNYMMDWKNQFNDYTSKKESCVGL

Usually EC50 stands for the concentration needed to bring the measured effect to its halfway point. With `Cc1c(C)c2c(c(C)c1O)CCC(C)(C(=O)O)O2` (stereo unspecified) [TROLOX], in [1], the EC50 worked out at 16.2 µM.
As a reminder, the inhibition is the change of the read-out against control, counted positive when it falls. Take `COc1cc(CCc2ccc(Nc3c4c(nc5ccc(OC)cc35)CCCC4)cc2)cc(OC)c1`: the inhibition result (at Acetylcholinesterase [2]; in series [3]) was “inactive” in each case. The Activity result (in [4]; in the series on HepG2) was “Toxic” in each case.
The IC50 is the midpoint of a concentration-inhibition curve. What is called Kd is the equilibrium constant for the complex coming apart. A lower Kd goes with tighter binding. The compound `COc1cc(CCc2ccc(Nc3c4c(nc5cc(Cl)ccc35)CCCC4)cc2)cc(OC)c1` returned an IC50 on Acetylcholinesterase [5] of 0.8 µM. For the same compound, the inhibition result in series [3] is “inactive”. For the same compound, the affinity on Acetylcholinesterase [6], expressed as Kd, was 7.31 µM. The inhibition in series [7] is 17.6%. Moreover, the EC50 in [1] turned out to be 155 µM. Further, the Activity result (in series [4]; in the series with HepG2) was “Toxic” throughout.
Regarding `COc1cc(/C=C/c2ccc(Nc3c4c(nc5cc(Cl)ccc35)CCCC4)cc2)cc(OC)c1`, the inhibition result (at Acetylcholinesterase [2]; in series [3]) was “inactive” each time. The same compound displayed an inhibition in series [7] of 21.6%. Moreover, the Activity result in series [4] is reported as “Toxic”. In addition, in series [8], the viability at 24 h, up to 50 µM is 70%.
In the case of `COc1ccc2nc3c(c(N)c2c1)CCCC3`, the inhibition in series [7] was < 5%.
On to `COc1cc(/C=C/c2ccc(Nc3c4c(nc5ccc(OC)cc35)CCCC4)cc2)cc(OC)c1`, for which the inhibition entry (at Acetylcholinesterase [2]; in series [3]) was “inactive” in each case. The Activity entry (in series [4]; with HepG2) was “Toxic” each time.
The compound `Oc1cc(O)cc(/C=C/c2ccc(Nc3c4c(nc5cc(Cl)ccc35)CCCC4)cc2)c1` returned an IC50 at Acetylcholinesterase [5] of 8.8 µM. In addition, the inhibition entry in series [3] is “inactive”. The compound also registered an inhibition in series [7] of 31.2%. Moreover, in [1], the EC50 was > 5000 µM. For the same compound, the Activity entry in [9] was “Non-Toxic”; in the series on Astrocyte [10] it was “Dose-dependent effect”; in the series with Microglia [11] it was “Dose-dependent effect”; in the series with Primary glial cell [15] it was “Dose-dependent effect”; with HepG2 it was “Toxic”. In addition, the result in the series on Astrocyte [12], in the series on Microglia [13], with Primary glial cell [14], in the series on Primary glial cell [16] and in the series on Primary glial cell [17] was Active.
Compound `COc1cc(CCc2ccc(Nc3c4c(nc5ccccc35)CCCC4)cc2)cc(OC)c1` registered an IC50 against Acetylcholinesterase [5] of 14.2 µM. Moreover, the inhibition entry in [3] was “inactive”. Also, the Activity result (in series [4]; with HepG2) was “Toxic” each time.
Regarding `COc1cc(/C=C/c2ccc(Nc3c4c(nc5ccccc35)CCCC4)cc2)cc(OC)c1`, the inhibition entry (at Acetylcholinesterase [2]; in [3]) was “inactive” throughout. Further, the Activity entry (in series [18]; in the series on HepG2) was “Toxic” throughout.
`Oc1cc(O)cc(CCc2ccc(Nc3c4c(nc5cc(Cl)ccc35)CCCC4)cc2)c1` came in with an IC50 on Acetylcholinesterase [5] of 1.3 µM. In [3], the inhibition entry was “inactive”. Moreover, in series [7], the inhibition came to 37.3%. Further, the EC50 in series [1] was > 5000 µM. For the same compound, the Activity entry (in series [18]; with HepG2) was “Toxic” each time.
Take `Oc1ccc(/C=C/c2cc(O)cc(O)c2)cc1` [RESVERATROL]: the inhibition entry (at Acetylcholinesterase [2]; in series [19]) was “inactive” throughout. Besides, the inhibition in series [7] was 30%. Further, in series [1], the EC50 was found to be 25.6 µM. The Activity entry in the series with HepG2 was “Non-Toxic”.
Regarding `CC(=O)N[C@@H](CS)C(=O)O` [ACETYLCYSTEINE], the EC50 in series [1] was 28 µM.
